Assay results as given in ChEMBL document CHEMBL2177098, “Synthesis and evaluation of novel ¹⁸F labeled 2-pyridinylbenzoxazole and 2-pyridinylbenzothiazole derivatives as ligands for positron emission tomography (PET) imaging of β-amyloid plaques” (J Med Chem, 2012).
The source made the active and inactive calls. The rule behind the calls is not given here.

Experiments:
[1] = Displacement of [125I]-IMPY from amyloid beta (1 to 42) fibrils after 2 hrs by gamma-counting analysis
Procedure, shortened: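 Competition binding with aggregated Aβ1-42 fibrils and [125I]IMPY (60000−100000 cpm/100 μL) in 0.05% BSA (1 mL total); inhibitors 10⁻⁴−10^−8.5 M in ethanol. Incubated 37 °C for 2 h, then GF/B vacuum filtration with PBS (0.02 M, pH 7.4) washes and γ counting. Three repeats; IC50 converted to Ki by Cheng−Prusoff.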

Mus musculus [2] = species: Mus musculus; assay: Binding affinity to amyloid beta plaques in transgenic C57BL6 mouse hippocampus expressing APP Swedish mutant/PSEN1 at 370 KBq/100 ul after 1 hr by autoradiographic analysis; type: tissue-based; settings: tested as the 18F-labelled form
Procedure, shortened: (§1)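 Paraffin brain sections from 12-month-old Tg mice (C57BL6, APPswe/PSEN1) and age-matched controls, deparaffinized through xylene and graded ethanol, then PBS (0.2 M, pH 7.4) 30 min. Incubated with 18F tracer (370 KBq per 100 μL) 1 h at room temperature, washed in 40% EtOH, rinsed in water, then phosphor plate exposure 2 h. The same sections were afterwards stained with 0.125% thioflavin S in 10% EtOH for 3 min and washed in 40% EtOH.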

Mus musculus [3] = species: Mus musculus; assay: Binding affinity to amyloid beta plaques in transgenic C57BL6 mouse cortex expressing APP Swedish mutant/PSEN1 at 370 KBq/100 ul after 1 hr by autoradiographic analysis; settings: tested as the 18F-labelled form; procedure, shortened: as §1
Mus musculus [4] = species: Mus musculus; assay: Binding affinity to amyloid beta plaques in transgenic C57BL6 mouse cortex expressing APP Swedish mutant/PSEN1 at 370 KBq/100 ul after 1 hr by thioflavinS-staining method; settings: tested as the 18F-labelled form; procedure, shortened: as §1
Mus musculus [5] = species: Mus musculus; assay: Binding affinity to amyloid beta plaques in transgenic C57BL6 mouse hippocampus expressing APP Swedish mutant/PSEN1 at 370 KBq/100 ul after 1 hr by thioflavinS-staining method; type: tissue-based; settings: tested as the 18F-labelled form; procedure, shortened: as §1

## CNc1ccc(-c2nc3ccc(OCCOCCF)cc3s2)cn1
[1]
  Ki: 29.7 nM

## CN(C)c1ccc(-c2nc3ccc(OCCOCCOCCF)cc3s2)cn1
[1]
  Ki: 5.8 nM
Mus musculus [2]
  Activity: Active
Mus musculus [3]
  Activity: Active
Mus musculus [4]
  Activity: Active
Mus musculus [5]
  Activity: Active
